Our source for the viability, differential viability (reversal) and inhibition values is PubChem BioAssay.

SMILES strings stand for the structures. Active and inactive are the calls of the source.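 The calls were made as follows, unless noted: active = viability at or under a set limit in both replicates, limit being median viability minus 3 SD (cut at about 48% in these data, passing the limit was not always enough); inconclusive = at or under the limit in just one replicate; inactive = at or above the limit in both replicates.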

Assay [1] in a line: reduced viability of SK-BR-3 breast cancer cells – cell-based, 24 h, human, pilot screen (AID 572;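 active = viability at or below 10% of carrier control in both of two separate runs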;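 also: compound exposure lasted between 18 and 24 h rather than exactly 24 h; 100% = carrier-treated control wells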). As to conditions: SK-BR-3 viability, CellTiter-Glo luminescence, at 10 µM, stronger effect = lower value.
The nature of assay [2]: HUVEC growth inhibition – cell-based, human, primary screen (AID 575;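 active = viability at or below 30% in both replicate assays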;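 also: 100% = median of untreated cell wells with 0.1% DMSO on each plate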). As to conditions: HUVEC proliferation, CellTiter-Glo luminescence, 72 h; at 10 µM; stronger effect = lower value. An outline of the steps:
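Assay system: primary human umbilical vein endothelial cells / Buffer or medium: endothelial basal medium with 2% FBS plus growth supplements / Compound dosing: one dose, 10 µM final, 0.1% DMSO / Timing: 72 h treatment at 37 °C / Signal: CTG luminescence / Benchmarks: 32 DMSO-only cell-control wells (high), 32 MePR drug-control wells (low) per plate / Plate: collagen-coated 384-well format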

A short description of assay [3]: H69AR cell proliferation blockers – human, duplicate replicates, primary screen (AID 580).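 Also: 100% = mean luminescence of untreated wells and 0% = no signal.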 As to conditions: H69AR lung tumor cells viability, ATP luminescence, 72 h; at 10 µM; stronger effect = lower value.
Assay [4] in a line: MRP1 drug-resistance reversers in H69AR cells – cell-based, doxorubicin co-treatment, pilot screen (AID 601;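 active = viability loss from added drug above about 55%, and viability with drug at most 40%, in both replicates, limit read from the data, passing the limit was not always enough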). As to conditions: CellTiter-Glo, 72 h, at 10 µM; for differential viability (reversal): stronger effect = higher value. A general note: ATP-based viability assays read luminescence as a measure of living cells.
Assay [5] in a line: yeast transport mutant growth inhibition pilot in 384-well plates, post-Golgi transport modulator project (AID 636; in the data active = inhibition above about 31%). As to conditions: absorbance 615 nm, about 18 h, stronger effect = higher value.
Assay [6] can be described thus: growth suppression of yeast trafficking mutant, preliminary HTS, modulators of trafficking downstream of Golgi apparatus project, 1536-format plate, OD 615 nm (AID 637; in the data active = inhibition above about 30%). As to conditions: yeast transport mutant growth, absorbance 615 nm, 18 h; stronger effect = higher value.
[7] abbreviates: H69AR cells + 2 uM doxorubicin, measured here: viability with 2 uM doxorubicin, stronger effect = lower value.
Setting [8] is: H69AR cells, compound alone cytotoxicity.

Regarding `CCn1c(SCC(=O)NC)nnc1C(C)C`, the viability (as a rule, a read-out of living cells in per cent, often relative to untreated cells) was 97% (inactive) in assay [1]; 123% (inactive) in assay [2]; 94.8% (inactive) in assay [3]; 85.8% in assay [4] (setting [7]); 94.8% in assay [4] (setting [8]). In addition, the differential viability (reversal) in assay [4] (H69AR cells + 2 uM doxorubicin) is 8.98% (inactive). Also, the inhibition (as a rule, the drop in the measured response relative to a control, in per cent) is -7.3% (inactive) in assay [5] and -4.91% (inactive) in assay [6].

For the molecule `CC(=O)[C@H]1CC[C@H]2[C@@H]3CCC4=CC(=O)CC[C@]4(C)[C@H]3[C@H](O)C[C@]12C`, the viability is 87% (inactive) in assay [1]; 83.6% (inactive) in assay [2]; 100% (inactive) in assay [3]; 96.6% in assay [4] (setting [7]); 100% in assay [4] (setting [8]). Also, the differential viability (reversal) in assay [4] (H69AR cells + 2 uM doxorubicin) is 3.85% (inactive). In addition, the inhibition in assay [5] is 2.08% (inactive); in assay [6] it was -6.83% (inactive).

As to `COc1ccc(-c2noc(CCN3C(=O)c4ccccc4C3=O)n2)cc1OC`, the viability in assay [1] is 140% (inactive); in assay [2], 105% (inactive); in assay [3] it was 93.9% (inactive); in assay [4] (setting [7]), 76.1%; in assay [4] (setting [8]) it was 93.9%. In addition, in assay [4] (H69AR cells + 2 uM doxorubicin), the differential viability (reversal) is 17.8% (inactive). In addition, the inhibition in assay [5] is -4.03% (inactive); in assay [6] it was -1.15% (inactive).

With `COC(=O)c1sc(S(=O)(=O)N2CCN(c3ccccc3)CC2)c(C(=O)OC)c1C`, the viability was 69% (inactive) in assay [1]; 96.1% (inactive) in assay [2]; 85.6% (inactive) in assay [3]; 87.5% in assay [4] (setting [7]); 85.6% in assay [4] (setting [8]). In assay [4] (H69AR cells + 2 uM doxorubicin), the differential viability (reversal) was -1.87% (inactive). Further, the inhibition in assay [5] is -8.63% (inactive); in assay [6], 4% (inactive).

Take `COc1ccc(NC(=O)CSc2nc(C)cc(C(F)(F)F)n2)cc1`: the viability in assay [1] was 91% (inactive); in assay [2], 103% (inactive); in assay [3], 87.4% (inactive); in assay [4] (setting [7]), 84.1%; in assay [4] (setting [8]), 87.4%. Also, in assay [4] (H69AR cells + 2 uM doxorubicin), the differential viability (reversal) was 3.33% (inactive). The inhibition in assay [5] was -6.44% (inactive); in assay [6], -4.91% (inactive).

Take `Clc1ccc(-n2nnnc2Sc2ncnc3sccc23)cc1`: the viability is 123% (inactive) in assay [1]; 5.51% (active) in assay [2]; 1.29% (active) in assay [3]; 1.56% in assay [4] (setting [7]); 1.29% in assay [4] (setting [8]). For the same molecule, in assay [4] (H69AR cells + 2 uM doxorubicin), the differential viability (reversal) was -0.27% (inactive). Besides, the inhibition is 20.6% (inactive) in assay [5] and 65.5% (active) in assay [6].

`CCN(CC)c1nc(N(CC)CC)[nH]c(=O)n1`: the viability in assay [1] is 112% (inactive); in assay [2], 110% (inactive); in assay [3] it was 94.7% (inactive); in assay [4] (setting [7]) it was 92.6%; in assay [4] (setting [8]), 94.7%. The differential viability (reversal) in assay [4] (H69AR cells + 2 uM doxorubicin) was 2.19% (inactive). Besides, the results for the inhibition in assay [5] and in assay [6] were -4.94% (inactive) and 6.72% (inactive), respectively.

As to `COC(=O)c1sc(N)c(C(=O)OC)c1COC(=O)C1CC(=O)N(Cc2ccco2)C1` (centres undefined), the viability in assay [1] is 84% (inactive); in assay [2] it was 103% (inactive); in assay [3], 72.8% (inactive); in assay [4] (setting [7]) it was 78.9%; in assay [4] (setting [8]), 72.8%. For the same molecule, in assay [4] (H69AR cells + 2 uM doxorubicin), the differential viability (reversal) is -6.05% (inactive). Besides, the inhibition in assay [5] is -4.19% (inactive); in assay [6], -2.18% (inactive).

Turning to `CC1=C(C)C(=O)C(CCCCC#CCCCC#CCO)=C(C)C1=O`, the viability in assay [1] was 62% (inactive); in assay [2] it was 78.8% (inactive); in assay [3], 56.6% (inactive); in assay [4] (setting [7]) it was 32.8%; in assay [4] (setting [8]) it was 56.6%. Besides, in assay [4] (H69AR cells + 2 uM doxorubicin), the differential viability (reversal) was 23.8% (inactive). For the same molecule, the values for the inhibition in assay [5] and in assay [6] were 2.99% (inactive) and -1.5% (inactive), respectively.

Regarding `CCN(CC)CCNC(=O)c1ccc(N2CCCCC2)c(NS(=O)(=O)c2ccc(C)cc2)c1`, the viability is 81% (inactive) in assay [1]; 18.5% (active) in assay [2]; 76.6% (inactive) in assay [3]; 74.1% in assay [4] (setting [7]); 76.6% in assay [4] (setting [8]). Besides, in assay [4] (H69AR cells + 2 uM doxorubicin), the differential viability (reversal) was 2.53% (inactive). For the same molecule, the inhibition is -6.13% (inactive) in assay [5] and 7.21% (inactive) in assay [6].

On to `Cc1ccc(OCC2Cn3c(nc4c3c(=O)n(C)c(=O)n4C)O2)cc1` (centres undefined), for which the viability in assay [1] is 91% (inactive); in assay [2], 96% (inactive); in assay [3], 93% (inactive); in assay [4] (setting [7]), 96%; in assay [4] (setting [8]) it was 93%. Also, in assay [4] (H69AR cells + 2 uM doxorubicin), the differential viability (reversal) is -3% (inactive). Moreover, the inhibition in assay [5] is -8.36% (inactive); in assay [6], 2.91% (inactive).

With `O=C(Nc1cc(C(F)(F)F)ccc1N1CCCC1)c1ccc2c(c1)OCO2`, the viability in assay [1] is 72% (inactive); in assay [2], 92.9% (inactive); in assay [3] it was 98% (inactive); in assay [4] (setting [7]), 97.1%; in assay [4] (setting [8]), 98%. For the same molecule, the differential viability (reversal) in assay [4] (H69AR cells + 2 uM doxorubicin) was 0.92% (inactive). Moreover, the inhibition in assay [5] is -6.99% (inactive); in assay [6] it was -5.09% (inactive).

Take `CN1CCc2c(sc3c2c(=O)n(-c2cccc(Cl)c2)c2nncn32)C1`: the viability in assay [1] was 102% (inactive); in assay [2], 84.5% (inactive); in assay [3], 95.8% (inactive); in assay [4] (setting [7]) it was 109%; in assay [4] (setting [8]) it was 95.8%. Besides, the differential viability (reversal) in assay [4] (H69AR cells + 2 uM doxorubicin) is -13.3% (inactive). Further, the inhibition in assay [5] was -2.6% (inactive); in assay [6], -5.41% (inactive).

With `O=C1C(Cl)=C(NCC2CCCO2)C(=O)N1CCc1ccccc1` (centres undefined), the viability in assay [1] was 75% (inactive); in assay [2] it was 111% (inactive); in assay [3], 87.4% (inactive); in assay [4] (setting [7]) it was 79%; in assay [4] (setting [8]) it was 87.4%. The differential viability (reversal) in assay [4] (H69AR cells + 2 uM doxorubicin) was 8.39% (inactive). The inhibition in assay [5] was -0.82% (inactive); in assay [6] it was -4.03% (inactive).

With `CCn1c(SCC(=O)C(C)(C)C)nnc1-c1cnccn1`, the viability in assay [1] is 81% (inactive); in assay [2] it was 107% (inactive); in assay [3], 105% (inactive); in assay [4] (setting [7]), 89.2%; in assay [4] (setting [8]) it was 105%. The differential viability (reversal) in assay [4] (H69AR cells + 2 uM doxorubicin) is 15.9% (inactive). The inhibition is -3.7% (inactive) in assay [5] and -9.35% (inactive) in assay [6].

For `COc1ccc(-n2c(SCC(N)=O)nc3sc4c(c3c2=O)CCN(C)C4)cc1`, the viability in assay [1] is 126% (inactive); in assay [2], 93.5% (inactive); in assay [3], 101% (inactive); in assay [4] (setting [7]), 111%; in assay [4] (setting [8]), 101%. For the same molecule, the differential viability (reversal) in assay [4] (H69AR cells + 2 uM doxorubicin) was -9.52% (inactive). In addition, the inhibition in assay [5] is 6.16% (inactive); in assay [6] it was -1.94% (inactive).

As for `CN=c1sc2ccccc2n1CC(O)COCc1ccco1` (centres undefined), the viability in assay [1] is 107% (inactive); in assay [2], 86.6% (inactive); in assay [3], 98.4% (inactive); in assay [4] (setting [7]), 87.5%; in assay [4] (setting [8]) it was 98.4%. The differential viability (reversal) in assay [4] (H69AR cells + 2 uM doxorubicin) is 10.8% (inactive). Also, the inhibition in assay [5] is -8.49% (inactive); in assay [6] it was 1.94% (inactive).

As for `c1ccc2oc(SCc3cn4ccccc4n3)nc2c1`, the viability is 91% (inactive) in assay [1]; 93.3% (inactive) in assay [2]; 95% (inactive) in assay [3]; 85.6% in assay [4] (setting [7]); 95% in assay [4] (setting [8]). Besides, the differential viability (reversal) in assay [4] (H69AR cells + 2 uM doxorubicin) was 9.37% (inactive). Also, the figures for the inhibition in assay [5] and in assay [6] were -1.43% (inactive) and -1.48% (inactive), respectively.
